Measured values from publication PMC4553143 (Circulation research, 2015).

What was measured:
granzyme B activity [1] = assay type: in vivo, mouse
How it was run: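 Male CMy-Tg and C57BL/6 WT mice (10–12 weeks) received OT-1 CD8+ T cells i.p. in PBS (2.0, 3.5 or 5.0 × 10^6). Dexamethasone 0.75 mg/kg or PBS i.p. daily, days 1–4. Day 4: probe i.v. (50 μL, 1 μmol/L in PBS) or ProSense 680 (2 nmol/150 μL). After 24 h: FMT-CT under anaesthesia; ex vivo FRI, 680 nm channel.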

CMy-Tg mice [2] = test: Survival study in CD8+ T cell-mediated myocarditis; assay type: in vivo, mouse; details: 0.75 mg/kg i.p. for 4 days; 2.0 × 10^6 OT-1 cells; n = 8
How it was run: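 Male CMy-Tg and WT C57BL/6 mice (10–12 weeks) received 2.0, 3.5 or 5.0 × 10^6 OT-1 CD8+ T cells i.p. in PBS. Dexamethasone 0.75 mg/kg/day, freshly dissolved in sterile PBS, given i.p. in 100 μL on days 1–4 after cell transfer; controls received PBS. Survival followed for 28 days; Kaplan–Meier analysis, n = 8 per group.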

CMy-Tg mice [3] = test: Heart and serum markers and histology in CD8+ T cell-mediated myocarditis; assay type: in vivo, mouse; details: CMy-Tg mice 5 days post transfer of 3.5 × 10^6 OT-1 CD8+ T cells
How it was run: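 CMy-Tg (n = 12) and WT (n = 4) mice received 3.5 × 10^6 OT-1 CD8+ T cells. PBS vehicle or dexamethasone (0.75 mg/kg) i.p. on days 1–4. Hearts and serum collected at day 5. Heart granzyme B and cleaved caspase-3 measured by Western blot, normalized to GAPDH. Serum granzyme B, interferon-γ and cardiac troponin-I assayed. P values versus vehicle of each strain.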

[4] = system: OT-1 CD8+ T cells / CMy-Tg cardiomyocytes; test: Granzyme B expression in OT-1 CD8+ T cells and co-cultures in vitro; assay type: cell-based, mouse
chymotrypsin = test: Enzymatic assay of nanoprobe activation; assay type: biochemical; details: chymotrypsin 0.01 mg/mL, 82-fold excess activity; n = 3
[5] = molecular target: T1, granzyme B in lysates of CD8+ T cells (Mus musculus, UniProt P04187); test: Probe activation by lysates of CD8+ T cells; assay type: biochemical
T1 sequence (P04187 21-247): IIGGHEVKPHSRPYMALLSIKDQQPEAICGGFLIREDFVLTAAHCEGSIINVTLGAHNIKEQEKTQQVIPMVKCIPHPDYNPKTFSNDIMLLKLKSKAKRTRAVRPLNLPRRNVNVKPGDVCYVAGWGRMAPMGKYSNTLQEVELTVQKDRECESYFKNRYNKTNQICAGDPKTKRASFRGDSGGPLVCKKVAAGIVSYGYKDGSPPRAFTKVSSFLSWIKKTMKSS

granzyme B activity [6] = test: Ex vivo FRI in cardiac myosin-induced experimental autoimmune myocarditis; parameters: species or system mouse; details: 24 hours post probe injection, 21 days after immunization
How it was run: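 Balb/cByJ mice were immunized with a murine α-myosin H chain-derived peptide (n = 16); controls received PBS instead (n = 4). Granzyme B-sensitive probe given i.v. on day 20. One day later, excised hearts and sections were imaged by microscopic ex vivo FRI in the 680 nm channel. Exposure: 1 min for tissue, 30 min for heart sections.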

Compound | granzyme B activity, fluorescence intensities in hearts (granzyme B activity [1]; dexamethasone administration in vivo, vehicle 504±263, P=0.002) | survival of CMy-Tg mice (CMy-Tg mice [2]) | serum concentrations of granzyme B, interferon-γ, and cardiac troponin-I (CMy-Tg mice [3]) | protein levels of granzyme B and active caspase-3 in hearts (CMy-Tg mice [3]; Western blot) | granzyme B protein concentrations in OT-1 CD8+ T cells and their culture medium ([4]; 48 hours of anti-CD3 stimulation) | probe signals colocalized with granzyme B activity ([4]; CMy-Tg cardiomyocytes co-cultured with OT-1 CD8+ T cells, confocal microscopy) | probe activation on incubation with chymotrypsin (chymotrypsin) | fluorescent signal from the probe incubated with lysates ([5]; lysates of Balb/c WT CD8+ T cells stimulated with anti-CD-3, 48 hours) | fluorescent signal from the probe incubated with lysates ([5]; lysates of granzyme B-deficient CD8+ T cells) | signal compared with ProSense 680 (granzyme B activity [1]; CD8+ T cell-mediated myocardial injury model) | signals from the probe in heart tissues and sections, EAM Balb/cByJ vs WT mice (granzyme B activity [6])
C[C@@H]1C[C@H]2[C@@H]3CCC4=CC(=O)C=C[C@]4(C)[C@@]3(F)[C@@H](O)C[C@]2(C)[C@@]1(O)C(=O)CO [dexamethasone] | 194±77 fluorescence intensities | survived for 28 days | limited these increases | reduced these concentrations | did not mute this rise | decreased the probe signals | – | – | – | – | –
GIEFDSGGC [granzyme B-sensitive nanoprobe] | – | – | – | – | – | – | activation comparable in intensity to Granzyme B | increased above baseline after 48 hours | did not demonstrate a comparable increase | substantially higher signal | higher signals
